Measurements from ChEMBL document CHEMBL2040715, “Discovery of a Potent HIV Integrase Inhibitor that Leads to a Prodrug with Significant anti-HIV Activity” (ACS Med Chem Lett, 2011).
pEC50, pIC50: −log10 of the molar value.

Tests used:
[1] = molecular target: Human immunodeficiency virus type 1 integrase (Human immunodeficiency virus 1) (UniProt Q7ZJM1); experiment: (§1) Inhibition of HIV1 integrase-mediated strand transfer
[2] = molecular target: Human immunodeficiency virus type 1 integrase (Human immunodeficiency virus 1, UniProt Q7ZJM1); experiment: as §1
Sequence of Human immunodeficiency virus type 1 integrase (Q7ZJM1 whole entry): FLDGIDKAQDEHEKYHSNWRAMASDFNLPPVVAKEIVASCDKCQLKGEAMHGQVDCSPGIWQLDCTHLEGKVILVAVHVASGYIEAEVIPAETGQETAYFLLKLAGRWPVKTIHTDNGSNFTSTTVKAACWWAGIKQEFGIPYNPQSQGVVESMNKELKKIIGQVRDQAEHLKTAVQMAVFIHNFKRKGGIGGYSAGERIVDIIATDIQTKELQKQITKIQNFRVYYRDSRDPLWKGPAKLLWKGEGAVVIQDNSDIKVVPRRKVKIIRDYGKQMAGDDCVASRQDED

[3] = system: Human immunodeficiency virus 1; experiment: Antiviral activity against HIV1 infected in MAGI cells by beta-galactosidase reporter gene assay; type: functional, organism-based; settings: Human immunodeficiency virus 1, MAGI
Procedure, shortened: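 HIV-1 infection of MAGI cells, with raltegravir as the MOI-sensitive positive control validating each run. EC50 and EC90 were determined.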

Liver microsomes = experiment: Drug metabolism in human liver microsomes assessed as 3-acetyl-5-(2,4-difluorobenzyl)-1-(2-fluorobenzyl)pyridin-2(1H)-one production at 200 uM incubated for 3 mins prior to NADPH-addition by RP-HPLC analysis; type: ADME, Microsome; settings: 0.05 h
Cytochrome P450 2C8 = molecular target: T1, Cytochrome P450 2C8 (Homo sapiens, UniProt P10632); experiment: Inhibition of CYP2C8 in human liver microsomes using amodiaquine as substrate incubated for 3 mins prior to NAPDH-addition measured after 30 mins by RP-HPLC analysis; type: ADME, Microsome
T1 sequence (P10632 whole entry): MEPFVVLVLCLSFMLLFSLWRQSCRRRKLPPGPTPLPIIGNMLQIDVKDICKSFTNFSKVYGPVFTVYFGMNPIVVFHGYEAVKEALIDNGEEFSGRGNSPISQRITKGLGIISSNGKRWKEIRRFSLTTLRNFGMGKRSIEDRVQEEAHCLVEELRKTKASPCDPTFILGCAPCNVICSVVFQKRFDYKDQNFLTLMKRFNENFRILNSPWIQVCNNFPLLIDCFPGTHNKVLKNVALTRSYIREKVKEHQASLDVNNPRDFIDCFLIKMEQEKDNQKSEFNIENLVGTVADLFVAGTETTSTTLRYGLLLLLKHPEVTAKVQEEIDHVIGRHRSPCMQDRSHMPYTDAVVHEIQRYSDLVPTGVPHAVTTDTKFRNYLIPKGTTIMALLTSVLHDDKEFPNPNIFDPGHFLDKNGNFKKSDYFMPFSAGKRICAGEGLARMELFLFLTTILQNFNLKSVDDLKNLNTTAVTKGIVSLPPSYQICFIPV
Procedure, shortened: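 CYP2C8 was assayed in pooled human liver microsomes at 0.4 mg/mL protein with amodiaquine as substrate (5 mM stock; 200 μM listed). Incubation was 30 min with varying inhibitor concentrations, and IC50 was obtained by kinetic analysis.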

Cytochrome P450 3A4 = Cytochrome P450 3A4 (Homo sapiens, UniProt P08684); experiment: Activation of CYP3A4 in human liver microsomes incubated for 3 mins prior to NAPDH-addition measured after 30 mins by RP-HPLC analysis; type: ADME, Microsome; settings: 0.5 h
Sequence of Cytochrome P450 3A4 (P08684 whole entry): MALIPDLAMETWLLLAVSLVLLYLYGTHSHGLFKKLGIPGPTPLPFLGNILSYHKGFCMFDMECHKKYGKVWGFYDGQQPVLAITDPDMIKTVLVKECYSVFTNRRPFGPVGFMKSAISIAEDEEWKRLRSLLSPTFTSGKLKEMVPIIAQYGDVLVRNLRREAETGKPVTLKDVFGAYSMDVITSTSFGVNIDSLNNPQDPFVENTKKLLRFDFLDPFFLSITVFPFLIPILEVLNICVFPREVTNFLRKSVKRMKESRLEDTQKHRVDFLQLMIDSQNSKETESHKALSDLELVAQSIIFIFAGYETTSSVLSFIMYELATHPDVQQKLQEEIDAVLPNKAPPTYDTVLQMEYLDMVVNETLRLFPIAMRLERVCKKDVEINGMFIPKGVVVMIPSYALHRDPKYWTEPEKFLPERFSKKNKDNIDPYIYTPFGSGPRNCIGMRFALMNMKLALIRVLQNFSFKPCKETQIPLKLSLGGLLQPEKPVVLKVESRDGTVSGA

[4] = molecular target: T2, UDP-glucuronosyltransferase 1A1 (Homo sapiens, UniProt P22309); experiment: Activity at UGT1A1 in human liver microsomes at 50 uM incubated for 3 mins prior to NADPH-addition measured up to 120 mins by HPLC/UV analysis; type: ADME, Microsome
T2 sequence (P22309 whole entry): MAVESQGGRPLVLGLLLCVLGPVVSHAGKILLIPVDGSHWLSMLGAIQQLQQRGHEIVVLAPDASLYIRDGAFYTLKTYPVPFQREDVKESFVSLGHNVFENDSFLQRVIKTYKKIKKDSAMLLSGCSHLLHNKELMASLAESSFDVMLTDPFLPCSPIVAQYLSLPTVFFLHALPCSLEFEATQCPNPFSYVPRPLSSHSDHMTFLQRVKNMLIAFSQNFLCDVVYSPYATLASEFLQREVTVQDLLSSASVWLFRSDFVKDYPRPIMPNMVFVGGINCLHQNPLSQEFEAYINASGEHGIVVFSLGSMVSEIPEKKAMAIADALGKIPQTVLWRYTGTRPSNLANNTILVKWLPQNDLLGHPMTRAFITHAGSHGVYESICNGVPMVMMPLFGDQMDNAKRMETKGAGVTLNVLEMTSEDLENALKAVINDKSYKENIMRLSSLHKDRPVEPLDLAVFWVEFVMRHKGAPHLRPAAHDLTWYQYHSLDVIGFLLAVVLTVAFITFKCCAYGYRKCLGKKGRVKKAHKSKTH

[5] = molecular target: T3, UDP-glucuronosyltransferase 1A4 (Homo sapiens, UniProt P22310); experiment: Activity at UGT1A4 in human liver microsomes at 50 uM incubated for 3 mins prior to NADPH-addition measured up to 120 mins by HPLC/UV analysis; type: ADME, Microsome
T3 sequence (P22310 whole entry): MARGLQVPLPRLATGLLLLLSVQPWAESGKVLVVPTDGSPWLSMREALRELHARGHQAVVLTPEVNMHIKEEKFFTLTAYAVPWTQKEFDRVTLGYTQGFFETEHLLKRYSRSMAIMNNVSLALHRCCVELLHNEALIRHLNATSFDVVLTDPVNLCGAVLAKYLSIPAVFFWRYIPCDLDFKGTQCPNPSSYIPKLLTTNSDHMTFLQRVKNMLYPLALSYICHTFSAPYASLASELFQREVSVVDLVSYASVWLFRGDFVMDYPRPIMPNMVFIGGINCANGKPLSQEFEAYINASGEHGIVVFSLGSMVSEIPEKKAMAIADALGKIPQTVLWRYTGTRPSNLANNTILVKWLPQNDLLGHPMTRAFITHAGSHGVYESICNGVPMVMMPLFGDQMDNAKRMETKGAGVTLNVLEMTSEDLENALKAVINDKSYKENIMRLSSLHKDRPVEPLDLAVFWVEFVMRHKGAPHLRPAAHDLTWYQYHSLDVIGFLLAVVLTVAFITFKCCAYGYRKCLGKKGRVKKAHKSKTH

[6] = molecular target: T4, UDP-glucuronosyltransferase 2B7 (Homo sapiens, UniProt P16662); experiment: Activity at UGT2B7 in human liver microsomes at 50 uM incubated for 3 mins prior to NADPH-addition measured up to 120 mins by HPLC/UV analysis; type: ADME, Microsome
T4 sequence (P16662 whole entry): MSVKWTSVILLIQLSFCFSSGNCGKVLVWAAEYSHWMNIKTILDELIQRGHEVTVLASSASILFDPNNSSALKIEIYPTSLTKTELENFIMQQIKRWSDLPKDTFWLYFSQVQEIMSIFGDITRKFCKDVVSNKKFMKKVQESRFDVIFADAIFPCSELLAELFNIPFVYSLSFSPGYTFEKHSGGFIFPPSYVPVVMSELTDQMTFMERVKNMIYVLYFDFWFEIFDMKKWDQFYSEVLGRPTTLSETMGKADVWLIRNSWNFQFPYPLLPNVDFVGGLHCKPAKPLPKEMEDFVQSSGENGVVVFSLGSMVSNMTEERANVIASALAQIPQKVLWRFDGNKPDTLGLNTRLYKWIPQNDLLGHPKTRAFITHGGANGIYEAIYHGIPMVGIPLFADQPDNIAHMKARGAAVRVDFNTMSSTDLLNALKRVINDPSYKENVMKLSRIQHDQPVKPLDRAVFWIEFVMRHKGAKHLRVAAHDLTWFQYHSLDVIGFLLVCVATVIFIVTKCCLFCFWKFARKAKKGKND

Cytochrome P450 2D6 = Cytochrome P450 2D6 (Homo sapiens, UniProt P10635); experiment: Activation of CYP2D6 in human liver microsomes incubated for 3 mins prior to NAPDH-addition measured after 60 mins by RP-HPLC analysis; settings: 1 h
Sequence of Cytochrome P450 2D6 (P10635 whole entry): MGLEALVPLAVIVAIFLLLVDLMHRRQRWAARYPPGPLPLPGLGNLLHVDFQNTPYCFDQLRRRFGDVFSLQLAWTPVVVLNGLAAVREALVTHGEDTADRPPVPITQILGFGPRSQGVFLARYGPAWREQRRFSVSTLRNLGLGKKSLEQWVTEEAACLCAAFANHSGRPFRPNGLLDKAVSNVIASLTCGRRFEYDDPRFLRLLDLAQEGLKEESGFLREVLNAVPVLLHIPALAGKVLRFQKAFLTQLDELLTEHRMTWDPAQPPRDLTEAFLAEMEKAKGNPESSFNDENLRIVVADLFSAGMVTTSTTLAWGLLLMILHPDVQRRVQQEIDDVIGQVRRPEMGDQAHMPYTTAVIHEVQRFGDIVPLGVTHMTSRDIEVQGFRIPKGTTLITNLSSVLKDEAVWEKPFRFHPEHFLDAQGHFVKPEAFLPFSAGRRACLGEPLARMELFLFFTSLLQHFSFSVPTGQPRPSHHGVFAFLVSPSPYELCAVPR

Sequence of Human immunodeficiency virus type 1 integrase (Human immunodeficiency virus 1) (Q7ZJM1 as listed by the source): as the sequence (Q7ZJM1 whole entry) above

With `O=C(O)/C(O)=C/C(=O)c1cc(Cc2ccc(F)cc2F)cn(Cc2ccccc2F)c1=O` the IC90 [1] was 97 nM, the pIC50 [2] was 8.22 and the pEC50 [3] was 6.30. The Drug metabolism (Liver microsomes) was “Active”, the pIC50 (Cytochrome P450 2C8) was under 4.19 and the Activity (Cytochrome P450 3A4) was “Not Active”. The Activity [4] was “Not Active”, the Activity [5] was “Not Active” and the Activity [6] was “Not Active”. For the same compound, the Activity (Cytochrome P450 2D6) was “Not Active”.
